Measured values taken from ChEMBL document CHEMBL4004831, “Naphthalene diimide-polyamine hybrids as antiproliferative agents: Focus on the architecture of the polyamine chains” (Eur J Med Chem, 2017).
Blank lines part the entries; values can stand above or below the compound they belong to.

How the values were obtained:
Homo sapiens = species: Homo sapiens; assay: Stabilization of 5'Dabcyl/3'FAM labeled human telomeric sequence G-quadruplex DNA assessed as increase in melting temperature at 2.5 uM pretreated for 5 mins at 30 degreeC followed by 5 mins incubation at 95 degreeC by fluorescence assay
In short: (§1)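 FRET melting in LiP buffer (10 mM LiOH, 50 mM KCl, pH 7.0 with H3PO4), ex 488 nm, em 520 nm. Samples were held 5 min at 30 °C, heated at 1 °C/min to 95 °C, held 5 min, then re-annealed. Tm came from first derivatives; ΔTm = shift with ligand at 2.5; at least three runs.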

[1] = Stabilization of 5'Dabcyl/3'FAM labeled duplex DNA (unknown origin) assessed as increase in melting temperature at 2.5 uM pretreated for 5 mins at 30 degreeC followed by 5 mins incubation at 95 degreeC by fluorescence assay; in short: as §1
CCRF-CEM = assay: Growth inhibition of human CCRF-CEM cells incubated for 48 hrs by sulforhodamine B assay; assay type: functional
HL-60 = assay: Growth inhibition of human HL60 cells incubated for 48 hrs by sulforhodamine B assay; assay type: functional; settings: HL-60, 48 h
K562 = assay: Growth inhibition of human K562 cells incubated for 48 hrs by sulforhodamine B assay; assay type: functional; settings: K562, 48 h
MOLT-4 = assay: Growth inhibition of human MOLT4 cells incubated for 48 hrs by sulforhodamine B assay; assay type: functional; settings: MOLT-4, 48 h
RPMI-8226 = assay: Growth inhibition of human RPMI8226 cells incubated for 48 hrs by sulforhodamine B assay; assay type: functional; settings: RPMI-8226, 48 h
SR = assay: Growth inhibition of human SR cells incubated for 48 hrs by sulforhodamine B assay; assay type: functional
A549 = assay: Growth inhibition of human A549/ATCC cells incubated for 48 hrs by sulforhodamine B assay; assay type: functional; settings: A549, 48 h
HOP-62 = assay: Growth inhibition of human HOP62 cells incubated for 48 hrs by sulforhodamine B assay; assay type: functional; settings: HOP-62, 48 h
NCI-H226 = assay: Growth inhibition of human NCI-H226 cells incubated for 48 hrs by sulforhodamine B assay; assay type: functional; settings: NCI-H226, 48 h
NCI-H322M = assay: Growth inhibition of human NCI-H322M cells incubated for 48 hrs by sulforhodamine B assay; assay type: functional
NCI-H460 = assay: Growth inhibition of human NCI-H460 cells incubated for 48 hrs by sulforhodamine B assay; assay type: functional; settings: NCI-H460, 48 h
NCI-H522 = assay: Growth inhibition of human NCI-H522 cells incubated for 48 hrs by sulforhodamine B assay; assay type: functional; settings: NCI-H522, 48 h
COLO 205 = assay: Growth inhibition of human COLO205 cells incubated for 48 hrs by sulforhodamine B assay; assay type: functional; settings: COLO 205, 48 h
HCC 2998 = assay: Growth inhibition of human HCC2998 cells incubated for 48 hrs by sulforhodamine B assay; assay type: functional; settings: HCC 2998, 48 h
HCT-116 = assay: Growth inhibition of human HCT116 cells incubated for 48 hrs by sulforhodamine B assay; assay type: functional; settings: HCT-116, 48 h
HCT-15 = assay: Growth inhibition of human HCT15 cells incubated for 48 hrs by sulforhodamine B assay; assay type: functional; settings: HCT-15, 48 h
KM12 = assay: Growth inhibition of human KM12 cells incubated for 48 hrs by sulforhodamine B assay; assay type: functional; settings: KM12, 48 h
SW-620 = assay: Growth inhibition of human SW620 cells incubated for 48 hrs by sulforhodamine B assay; assay type: functional; settings: SW-620, 48 h
SF-295 = assay: Growth inhibition of human SF295 cells incubated for 48 hrs by sulforhodamine B assay; assay type: functional; settings: SF-295, 48 h
SF-539 = assay: Growth inhibition of human SF539 cells incubated for 48 hrs by sulforhodamine B assay; assay type: functional; settings: SF-539, 48 h
SNB-19 = assay: Growth inhibition of human SNB19 cells incubated for 48 hrs by sulforhodamine B assay; assay type: functional; settings: SNB-19, 48 h
SNB-75 = assay: Growth inhibition of human SNB75 cells incubated for 48 hrs by sulforhodamine B assay; assay type: functional; settings: SNB-75, 48 h
U-251 = assay: Growth inhibition of human U251 cells incubated for 48 hrs by sulforhodamine B assay; assay type: functional; settings: U-251, 48 h
LOX IMVI = assay: Growth inhibition of human LOXIMVI cells incubated for 48 hrs by sulforhodamine B assay; assay type: functional
M14 = assay: Growth inhibition of human M14 cells incubated for 48 hrs by sulforhodamine B assay; assay type: functional; settings: M14, 48 h
SK-MEL-5 = assay: Growth inhibition of human SK-MEL-5 cells incubated for 48 hrs by sulforhodamine B assay; assay type: functional; settings: SK-MEL-5, 48 h
UACC-257 = assay: Growth inhibition of human UACC257 cells incubated for 48 hrs by sulforhodamine B assay; assay type: functional; settings: UACC-257, 48 h
UACC-62 = assay: Growth inhibition of human UACC62 cells incubated for 48 hrs by sulforhodamine B assay; assay type: functional; settings: UACC-62, 48 h
IGROV-1 = assay: Growth inhibition of human IGROV1 cells incubated for 48 hrs by sulforhodamine B assay; assay type: functional; settings: IGROV-1, 48 h
OVCAR-3 = assay: Growth inhibition of human OVCAR3 cells incubated for 48 hrs by sulforhodamine B assay; assay type: functional; settings: OVCAR-3, 48 h
OVCAR-4 = assay: Growth inhibition of human OVCAR4 cells incubated for 48 hrs by sulforhodamine B assay; assay type: functional; settings: OVCAR-4, 48 h
NCI/ADR-RES = assay: Growth inhibition of human NCI-ADR-RES cells incubated for 48 hrs by sulforhodamine B assay; assay type: functional
786-0 = assay: Growth inhibition of human 786-0 cells incubated for 48 hrs by sulforhodamine B assay; assay type: functional; settings: 786-0, 48 h
A498 = assay: Growth inhibition of human A498 cells incubated for 48 hrs by sulforhodamine B assay; assay type: functional; settings: A498, 48 h
ACHN = assay: Growth inhibition of human ACHN cells incubated for 48 hrs by sulforhodamine B assay; assay type: functional
CAKI-1 = assay: Growth inhibition of human Caki1 cells incubated for 48 hrs by sulforhodamine B assay; assay type: functional; settings: CAKI-1, 48 h
SN12C = assay: Growth inhibition of human SN12C cells incubated for 48 hrs by sulforhodamine B assay; assay type: functional
TK-10 = assay: Growth inhibition of human TK10 cells incubated for 48 hrs by sulforhodamine B assay; assay type: functional; settings: TK-10, 48 h
UO-31 = assay: Growth inhibition of human UO31 cells incubated for 48 hrs by sulforhodamine B assay; assay type: functional; settings: UO-31, 48 h
MDA-MB-231 = assay: Growth inhibition of human MDA-MB-231 cells incubated for 48 hrs by sulforhodamine B assay; assay type: functional; settings: MDA-MB-231, 48 h
Hs-578T = assay: Growth inhibition of human Hs 578T cells incubated for 48 hrs by sulforhodamine B assay; assay type: functional
BT-549 = assay: Growth inhibition of human BT549 cells incubated for 48 hrs by sulforhodamine B assay; assay type: functional; settings: BT-549, 48 h
EKVX = assay: Growth inhibition of human EKVX cells incubated for 48 hrs by sulforhodamine B assay; assay type: functional

ΔTm (Homo sapiens): 26.1 °C | ΔTm [1]: 17.1 °C | GI50 (CCRF-CEM): 2770 nM | GI50 (HL-60): 3680 nM | GI50 (K562): 2780 nM | GI50 (MOLT-4): 5210 nM | GI50 (RPMI-8226): 3000 nM | GI50 (A549): 3450 nM | GI50 (NCI-H226): 2170 nM | GI50 (NCI-H322M): 2210 nM | GI50 (NCI-H460): 2530 nM | GI50 (NCI-H522): 5620 nM | GI50 (COLO 205): 1380 nM | GI50 (HCC 2998): 3120 nM | GI50 (HCT-116): 2040 nM | GI50 (HCT-15): 4270 nM | GI50 (SW-620): 2160 nM | GI50 (U-251): 3240 nM | GI50 (SK-MEL-5): 813 nM | GI50 (OVCAR-3): 2930 nM | GI50 (OVCAR-4): 1700 nM | GI50 (786-0): 3360 nM | GI50 (ACHN): 2860 nM | GI50 (MDA-MB-231): 4630 nM | GI50 (BT-549): 3400 nM
Structure (SMILES): CNCCCNCCCCNCCCN1C(=O)c2ccc3c4c(ccc(c24)C1=O)C(=O)N(CCCNCc1ccccc1OC)C3=O
GI50 (SR): 4420 nM | GI50 (HOP-62): 2330 nM | GI50 (KM12): 2750 nM | GI50 (SF-295): 1330 nM | GI50 (SF-539): 2040 nM | GI50 (SNB-19): 3790 nM | GI50 (SNB-75): 1050 nM | GI50 (LOX IMVI): 3030 nM | GI50 (M14): 2630 nM | GI50 (UACC-257): 1250 nM | GI50 (UACC-62): 711 nM | GI50 (IGROV-1): 3020 nM | GI50 (NCI/ADR-RES): 7090 nM | GI50 (A498): 1780 nM | GI50 (CAKI-1): 2250 nM | GI50 (SN12C): 2950 nM | GI50 (TK-10): 4080 nM | GI50 (UO-31): 4310 nM | GI50 (Hs-578T): 2900 nM

ΔTm (Homo sapiens): 18 °C | ΔTm [1]: 9.5 °C | GI50 (CCRF-CEM): 465 nM | GI50 (HL-60): 2000 nM | GI50 (K562): 408 nM | GI50 (MOLT-4): 534 nM | GI50 (RPMI-8226): 1640 nM | GI50 (A549): 577 nM | GI50 (NCI-H226): 1420 nM | GI50 (NCI-H322M): 2220 nM | GI50 (NCI-H460): 429 nM | GI50 (NCI-H522): 1230 nM | GI50 (COLO 205): 498 nM | GI50 (HCC 2998): 1930 nM | GI50 (HCT-116): 270 nM | GI50 (HCT-15): 2360 nM | GI50 (SW-620): 365 nM | GI50 (U-251): 1610 nM | GI50 (SK-MEL-5): 1100 nM | GI50 (OVCAR-3): 1370 nM | GI50 (OVCAR-4): 641 nM | GI50 (786-0): 1270 nM | GI50 (ACHN): 500 nM | GI50 (MDA-MB-231): 2900 nM | GI50 (BT-549): 5030 nM
Structure (SMILES): CNCCCNCCCN1C(=O)c2ccc3c4c(ccc(c24)C1=O)C(=O)N(CCCNCc1ccccc1OC)C3=O
GI50 (SR): 270 nM | GI50 (HOP-62): 1240 nM | GI50 (KM12): 1180 nM | GI50 (SF-295): 894 nM | GI50 (SF-539): 782 nM | GI50 (SNB-19): 1680 nM | GI50 (SNB-75): 1110 nM | GI50 (LOX IMVI): 1520 nM | GI50 (M14): 1320 nM | GI50 (UACC-257): 1350 nM | GI50 (UACC-62): 1520 nM | GI50 (IGROV-1): 1450 nM | GI50 (NCI/ADR-RES): 12100 nM | GI50 (A498): 1540 nM | GI50 (SN12C): 1460 nM | GI50 (TK-10): 2580 nM | GI50 (UO-31): 5880 nM | GI50 (Hs-578T): 3020 nM

ΔTm (Homo sapiens): 22 °C | ΔTm [1]: 10.4 °C | GI50 (CCRF-CEM): 317 nM | GI50 (HL-60): 254 nM | GI50 (K562): 324 nM | GI50 (MOLT-4): 173 nM | GI50 (RPMI-8226): 10900 nM | GI50 (A549): 3010 nM | GI50 (NCI-H226): 2990 nM | GI50 (NCI-H460): 2080 nM | GI50 (NCI-H522): 1220 nM | GI50 (HCC 2998): 2250 nM | GI50 (HCT-116): 717 nM | GI50 (HCT-15): 12200 nM | GI50 (SW-620): 1740 nM | GI50 (U-251): 1170 nM | GI50 (SK-MEL-5): 1570 nM | GI50 (OVCAR-3): 2160 nM | GI50 (OVCAR-4): 466 nM | GI50 (ACHN): 4450 nM | GI50 (MDA-MB-231): 2090 nM | GI50 (BT-549): 2580 nM
Structure (SMILES): COc1ccccc1CNCCCN1C(=O)c2ccc3c4c(ccc(c24)C1=O)C(=O)N(CCCNCCNCCCN)C3=O
GI50 (SR): 898 nM | GI50 (EKVX): 4170 nM | GI50 (HOP-62): 2460 nM | GI50 (KM12): 3250 nM | GI50 (SF-295): 2770 nM | GI50 (SF-539): 2880 nM | GI50 (SNB-19): 2180 nM | GI50 (SNB-75): 3070 nM | GI50 (LOX IMVI): 2100 nM | GI50 (M14): 2070 nM | GI50 (UACC-257): 2530 nM | GI50 (UACC-62): 1680 nM | GI50 (IGROV-1): 3690 nM | GI50 (NCI/ADR-RES): 23100 nM | GI50 (A498): 5010 nM | GI50 (CAKI-1): 21700 nM | GI50 (SN12C): 2090 nM | GI50 (TK-10): 6650 nM | GI50 (UO-31): 10800 nM | GI50 (Hs-578T): 5510 nM
